A short description of data set [1]: Plasma protein binding in rat at 2 uM incubated for 4 to 24 hrs by equilibrium dialysis method. The data set is classed as ADME, cell-free. As to conditions: time 4-24 hrs, read-out: PPB (converted). The procedure, abridged: (§1)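 Rapid equilibrium dialysis in mouse, rat, dog, monkey or human plasma for 4 or 24 h at 2 μM.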
Data set [2] can be described thus: Prodrug conversion in Sprague-Dawley rat assessed as formation of N-(3-cyano-4-fluorophenyl)-4-(2-((3-ethynyloxetan-3-yl)amino)-2-oxoacetyl)-1,3,5-trimethyl-1H-pyrrole-2-carboxamide metabolite at 37.8 mg/kg, po measured for 24 hrs. It is filed as ADME, organism-based. To be noted: in vivo. The procedure, abridged: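 Single oral prodrug dose at molar equivalent of 30 mg/kg (rats) or […] of parent in 95% PEG 400/5% copovidone; whole blood collected into 4 volumes 75% MeOH/25% acetonitrile, centrifuged, parent quantified by LC-MS/MS; noncompartmental PK analysis.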

Data set [3] is described as follows: Stability in simulated gastric fluid for >=13 hrs. It is filed as physicochemical. To be noted: simulated gi fluid. Put shortly: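 Stability tested in simulated gastric fluid containing pepsin and simulated intestinal fluid containing pancreatin.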
Data set [4] is described as follows: Efflux ratio of apparent permeability in human Caco-2 cells at 2 uM incubated for 1 hr. The data set is classed as ADME, cell-based. The procedure, abridged:
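Bidirectional transport across Caco-2 cells in HBSS, pH 7.4, 0.1% final DMSO. Compound was tested at 1 or 2 μM for 1 h at 37 °C, 5% CO2. Apical and basal samples gave apparent permeability A→B and B→A, and the efflux ratio.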
A general note: Caco-2 monolayers are a common model of the intestinal barrier.

Data set [5] can be described thus: Plasma protein binding in Cynomolgous monkey at 2 uM incubated for 4 to 24 hrs by equilibrium dialysis method. The data set is classed as ADME, cell-free, Macaca fascicularis. To be noted: cynomolgus monkey, time 4-24 hrs, read-out: PPB (converted). Put shortly: as §1
On the technique in general: In equilibrium dialysis free small molecules cross a membrane that holds back macromolecules.

Data set [6] concerns the target Nuclear receptor subfamily 1 group I member 2 (Homo sapiens, UniProt O75469). Nature of the data set: Induction of PXR (unknown origin).
A short description of data set [7]: Volume of distribution at steady state in Cynomolgous monkey at 1 mg/kg, iv by LC-MS/MS analysis. It is filed as ADME, organism-based, Macaca fascicularis. As to conditions: cynomolgus monkey, in vivo, read-out: Vdss. The procedure, abridged:
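Fasted males (C57BL6 mice, Sprague−Dawley rats, beagle dogs, cynomolgus monkeys) given a single IV dose of 1 mg/kg in 80% PEG 400 in water. Plasma concentrations measured by LC-MS/MS. Vss derived by noncompartmental analysis using nominal dose and nominal sampling times.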

A short description of data set [8]: Cmax in Cynomolgous monkey at 5 mg/kg, po by LC-MS/MS analysis. It is filed as ADME, organism-based, Macaca fascicularis. As to conditions: cynomolgus monkey, in vivo. Put shortly: (§2)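 Single dose to fasted male C57BL6 mice, Sprague-Dawley rats, beagle dogs and cynomolgus monkeys, either IV at 1 mg/kg or PO as a solution at 5 mg/kg, in 80% PEG 400 in water. Plasma concentrations were measured by LC-MS/MS. PK parameters come from noncompartmental analysis using nominal doses and nominal sampling times.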

The nature of data set [9]: Clearance in C57BL/6J mouse at 1 mg/kg, iv by LC-MS/MS analysis. It is filed as ADME, organism-based. To be noted: in vivo. Put shortly:
as §2

Data set [10] in a line: Plasma protein binding in rat at 1 uM incubated for 4 to 24 hrs by equilibrium dialysis method. As to conditions: time 4-24 hrs, read-out: PPB (converted). It is filed as ADME, cell-free. Put shortly: (§3)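 Rapid equilibrium dialysis in mouse, rat, dog, monkey or human plasma for 4 or 24 h; test concentrations 1, […].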
The nature of data set [11]: Half life in Cynomolgous monkey at 5 mg/kg, po by LC-MS/MS analysis. The data set is classed as ADME, organism-based, Macaca fascicularis. To be noted: cynomolgus monkey, in vivo. The procedure, abridged:
as §2

A short description of data set [12]: Half life in C57BL/6J mouse at 1 mg/kg, iv by LC-MS/MS analysis. The data set is classed as ADME, organism-based. To be noted: in vivo. Put shortly:
as §2

Data set [13] can be described thus: Ratio of drug concentration in blood to plasma in mouse at 5 uM incubated for 60 mins. It is filed as ADME, cell-free. Put shortly: (§4)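 Compound at 5 μM in whole blood of each species, 37 ± 1 °C for 60 min; blood-to-plasma ratio and red blood cell partitioning determined.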
Data set [14] is described as follows: Half life in Sprague-Dawley rat at 5 mg/kg, po by LC-MS/MS analysis. It is filed as ADME, organism-based. To be noted: in vivo. Put shortly:
as §2

The nature of data set [15]: Plasma protein binding in dog at 1 uM incubated for 4 to 24 hrs by equilibrium dialysis method. The data set is classed as ADME, cell-free, Canis lupus familiaris. To be noted: time 4-24 hrs, read-out: PPB (converted). The procedure, abridged:
as §3

A short description of data set [16]: Half life in Cynomolgous monkey at 1 mg/kg, iv by LC-MS/MS analysis. The data set is classed as ADME, organism-based, Macaca fascicularis. As to conditions: cynomolgus monkey, in vivo. Put shortly:
as §2

A short description of data set [17]: Effect on differentiation of human HPC cells upto 10 uM. It is filed as toxicity, cell-based.
A short description of data set [18]: Ratio of drug concentration in blood to plasma in rat at 5 uM incubated for 60 mins. The data set is classed as ADME, cell-free. The procedure, abridged: as §4
The target in a further data set is Bile salt export pump (Homo sapiens, UniProt O95342). Nature of the data set: Inhibition of BSEP (unknown origin) transfected in HEK293 cells. It is filed as cell-based.
Bile salt export pump, sequence (O95342 whole entry): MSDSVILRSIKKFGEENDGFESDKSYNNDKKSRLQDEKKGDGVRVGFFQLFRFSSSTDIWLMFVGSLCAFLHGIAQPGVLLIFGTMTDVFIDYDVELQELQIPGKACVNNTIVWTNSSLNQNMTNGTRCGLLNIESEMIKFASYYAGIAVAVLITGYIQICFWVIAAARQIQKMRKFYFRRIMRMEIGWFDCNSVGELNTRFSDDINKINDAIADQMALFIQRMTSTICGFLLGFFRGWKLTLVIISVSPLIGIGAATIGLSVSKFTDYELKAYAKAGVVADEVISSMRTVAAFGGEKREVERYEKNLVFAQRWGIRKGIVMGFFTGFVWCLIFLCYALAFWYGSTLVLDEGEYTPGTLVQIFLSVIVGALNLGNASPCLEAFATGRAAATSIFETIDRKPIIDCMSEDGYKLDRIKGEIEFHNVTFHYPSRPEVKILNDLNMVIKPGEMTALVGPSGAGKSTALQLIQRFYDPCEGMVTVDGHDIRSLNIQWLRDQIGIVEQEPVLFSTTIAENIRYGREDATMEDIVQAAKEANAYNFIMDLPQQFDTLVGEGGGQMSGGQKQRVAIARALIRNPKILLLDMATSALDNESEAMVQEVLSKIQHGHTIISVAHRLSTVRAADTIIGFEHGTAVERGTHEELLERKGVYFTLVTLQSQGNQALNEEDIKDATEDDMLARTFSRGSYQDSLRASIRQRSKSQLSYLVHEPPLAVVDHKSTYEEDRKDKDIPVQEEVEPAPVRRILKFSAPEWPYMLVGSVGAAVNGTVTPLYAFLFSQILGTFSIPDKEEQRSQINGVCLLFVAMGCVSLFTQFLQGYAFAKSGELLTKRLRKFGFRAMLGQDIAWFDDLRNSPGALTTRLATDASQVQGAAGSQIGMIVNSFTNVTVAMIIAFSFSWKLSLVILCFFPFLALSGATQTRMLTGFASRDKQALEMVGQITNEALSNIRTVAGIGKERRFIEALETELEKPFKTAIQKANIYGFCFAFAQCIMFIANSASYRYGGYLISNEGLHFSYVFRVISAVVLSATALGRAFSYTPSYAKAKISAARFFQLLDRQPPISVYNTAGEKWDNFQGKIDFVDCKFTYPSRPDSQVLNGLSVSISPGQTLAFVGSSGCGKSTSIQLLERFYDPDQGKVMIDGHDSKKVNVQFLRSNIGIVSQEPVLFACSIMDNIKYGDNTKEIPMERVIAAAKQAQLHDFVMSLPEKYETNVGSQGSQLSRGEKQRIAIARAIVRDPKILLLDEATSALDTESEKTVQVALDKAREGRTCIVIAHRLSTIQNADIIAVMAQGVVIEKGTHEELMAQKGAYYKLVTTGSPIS
Data set [19] is described as follows: Half life in Sprague-Dawley rat at 1 mg/kg, iv by LC-MS/MS analysis. The data set is classed as ADME, organism-based. To be noted: in vivo. Put shortly: as §2
The target of data set [20] is Broad substrate specificity ATP-binding cassette transporter ABCG2 (Homo sapiens, UniProt Q9UNQ0). Nature of the data set: Inhibition of BCRP in human Caco-2 cells using estrone 3-sulfate as substrate. The data set is classed as cell-based. The procedure, abridged:
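Inhibition of estrone 3-sulfate (5.00 μM) transport in Caco-2 cells was measured at eight concentrations (0.0229–50.0 μM or 0.0457–100 μM). Percent inhibition relative to vehicle control was used to calculate IC50.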

The subject of the next data set is Mus musculus. The experiment in a line: Effect on HBsAg level in C57BL/6 mouse infected with AAV-Hepatitis B virus at 15 to 50 mg/kg, po qd for 56 days followed by induction of compound washout period for 14 days. As to conditions: dose 15-50 mg/kg, time 70.0 day. It is filed as functional, organism-based.
The nature of data set [21]: AUC (infinity) in Beagle dog at 1 mg/kg, iv by LC-MS/MS analysis. It is filed as ADME, organism-based, Canis lupus familiaris. As to conditions: in vivo. Put shortly:
as §2

Data set [22] deals with Hepatitis B virus. The experiment in a line: Antiviral activity against AAV-Hepatitis B virus infected in C57BL/6 mouse assessed as reduction in baseline HBV DNA production at 15 mg/kg, po bid measured after 56 days. It is filed as functional. As to conditions: time 56 day.
Data set [23] relates to Hepatitis B virus. The experiment in a line: Antiviral activity against AAV-Hepatitis B virus infected in C57BL/6 mouse assessed as reduction in baseline HBV DNA production at 15 mg/kg, po bid for 56 days followed by induction of compound washout period measured after 7 days. The data set is classed as functional. As to conditions: time 63 day.
A short description of data set [24]: Tmax in C57BL/6J mouse at 5 mg/kg, po by LC-MS/MS analysis. The data set is classed as ADME, organism-based. To be noted: in vivo. Put shortly:
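Fasted males (C57BL6 mice, Sprague−Dawley rats, beagle dogs, cynomolgus monkeys) given a single oral solution dose of 5 mg/kg in 80% PEG 400 in water. Plasma sampled over time, analysed by LC-MS/MS. Noncompartmental analysis used nominal doses and nominal sampling times.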

Data set [25] deals with Hepatitis B virus. Nature of the data set: Antiviral activity against HBV infected in human primary hepatocyte cells assessed as decrease in HBV DNA production pre-infected cells with virus followed by compound treatment for 3 days and subsequent replacement of medium with compound measured after 4 days by qPCR analysis. It is filed as functional, organism-based. The procedure, abridged:
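Primary human hepatocytes, 80,000/well, infected at MOI 100 in medium with 4% PEG, 2% DMSO, 10% FBS for 24 h, then washed. Compound from 2000 nM in 1/5 dilutions added on day 5 and refreshed on day 8. Medium collected on day 12; extracellular HBV DNA extracted and quantified by qPCR. n = 5 independent experiments.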

Data set [26] addresses Multidrug and toxin extrusion protein 2 (Homo sapiens, UniProt Q86VL8). Nature of the data set: Inhibition of MATE2 (unknown origin) transfected in HEK293 cells. The data set is classed as cell-based.
Data set [27] in a line: Ratio of drug concentration in blood to plasma in dog at 5 uM incubated for 60 mins. It is filed as ADME, cell-free, Canis lupus familiaris. The procedure, abridged:
as §4

Data set [28] is described as follows: Half life in Beagle dog at 5 mg/kg, po by LC-MS/MS analysis. It is filed as ADME, organism-based, Canis lupus familiaris. As to conditions: in vivo. The procedure, abridged: as §2

Molecules are shown by their SMILES. pEC50, pIC50: −log10 of the molar value. Calls of active or inactive are those of the source.

Multidrug and toxin extrusion protein 2, sequence (Q86VL8 whole entry): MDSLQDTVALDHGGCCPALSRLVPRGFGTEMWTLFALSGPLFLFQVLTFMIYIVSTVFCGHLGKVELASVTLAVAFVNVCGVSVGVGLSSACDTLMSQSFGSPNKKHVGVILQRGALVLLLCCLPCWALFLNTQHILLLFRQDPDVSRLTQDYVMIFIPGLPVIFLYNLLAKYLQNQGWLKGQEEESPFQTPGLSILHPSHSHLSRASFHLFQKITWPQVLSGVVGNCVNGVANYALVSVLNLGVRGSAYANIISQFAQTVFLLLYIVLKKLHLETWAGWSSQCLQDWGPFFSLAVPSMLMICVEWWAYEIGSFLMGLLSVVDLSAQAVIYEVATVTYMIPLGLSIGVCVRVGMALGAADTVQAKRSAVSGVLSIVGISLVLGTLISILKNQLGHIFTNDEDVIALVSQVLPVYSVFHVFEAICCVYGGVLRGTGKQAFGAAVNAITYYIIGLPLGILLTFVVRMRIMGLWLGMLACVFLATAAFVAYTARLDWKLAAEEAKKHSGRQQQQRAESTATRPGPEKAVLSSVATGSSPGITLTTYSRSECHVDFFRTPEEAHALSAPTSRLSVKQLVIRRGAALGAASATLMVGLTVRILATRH
Nuclear receptor subfamily 1 group I member 2, sequence (O75469 whole entry): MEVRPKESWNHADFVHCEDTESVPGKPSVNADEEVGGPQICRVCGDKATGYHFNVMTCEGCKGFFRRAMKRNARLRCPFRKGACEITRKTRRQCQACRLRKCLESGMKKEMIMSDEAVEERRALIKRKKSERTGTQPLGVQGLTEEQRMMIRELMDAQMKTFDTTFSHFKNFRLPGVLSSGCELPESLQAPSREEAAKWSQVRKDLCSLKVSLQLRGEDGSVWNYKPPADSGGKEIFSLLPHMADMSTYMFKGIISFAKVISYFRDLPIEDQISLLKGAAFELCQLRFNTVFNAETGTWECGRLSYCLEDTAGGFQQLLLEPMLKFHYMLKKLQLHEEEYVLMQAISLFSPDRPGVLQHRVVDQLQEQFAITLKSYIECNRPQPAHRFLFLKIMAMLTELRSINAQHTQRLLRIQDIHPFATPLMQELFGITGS
Broad substrate specificity ATP-binding cassette transporter ABCG2, sequence (Q9UNQ0 whole entry): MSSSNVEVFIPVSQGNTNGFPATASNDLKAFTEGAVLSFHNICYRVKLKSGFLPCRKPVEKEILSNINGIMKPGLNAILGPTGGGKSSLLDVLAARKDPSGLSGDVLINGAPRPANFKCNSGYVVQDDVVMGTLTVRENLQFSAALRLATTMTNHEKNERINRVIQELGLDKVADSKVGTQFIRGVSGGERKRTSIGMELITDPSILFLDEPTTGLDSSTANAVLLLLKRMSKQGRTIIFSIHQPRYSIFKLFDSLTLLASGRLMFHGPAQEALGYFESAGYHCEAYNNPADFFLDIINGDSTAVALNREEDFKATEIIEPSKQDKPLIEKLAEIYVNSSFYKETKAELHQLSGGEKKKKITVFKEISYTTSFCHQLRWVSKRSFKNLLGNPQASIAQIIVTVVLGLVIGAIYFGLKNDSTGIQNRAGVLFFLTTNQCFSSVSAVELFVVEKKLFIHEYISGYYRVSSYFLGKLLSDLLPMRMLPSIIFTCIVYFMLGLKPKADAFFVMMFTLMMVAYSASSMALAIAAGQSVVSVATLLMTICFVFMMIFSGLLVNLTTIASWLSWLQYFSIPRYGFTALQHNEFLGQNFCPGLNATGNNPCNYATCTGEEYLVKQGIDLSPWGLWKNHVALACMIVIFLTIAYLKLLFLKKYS

Consider `C#CC1(N(COP(=O)([O-])[O-])C(=O)C(=O)c2c(C)c(C(=O)Nc3ccc(F)c(C#N)c3)n(C)c2C)COC1.[Na+].[Na+]`, for which the fraction unbound at 2 µM in data set [1] is 0.025; in data set [5] it was 0.126. Also, the Drug metabolism result in data set [2] was “metabolite_detected”. The Stability entry in [3] was “Stable”. For the same compound, in [4], the efflux ratio (as a rule, a quotient of directional permeabilities that is used to spot active efflux) at 1 h, 2 µM amounted to 1.9.
In the case of `C#CC1(NC(=O)C(=O)c2c(C)c(C(=O)Nc3ccc(F)c(C#N)c3)n(C)c2C)COC1`, the Activity result in [6] is “Not_active”; in data set [17], “Non-toxic”; in the data set on Hepatitis B virus [22], -1.47 log10IU/ml; with Hepatitis B virus [23] it was -2.16 log10IU/ml. In addition, the Vd in data set [7] worked out at 0.89 L/kg. Further, the concentration in data set [8] peaked (Cmax) at 490 ng/mL. In addition, the clearance (in general, the volume of plasma or blood freed of the substance per unit of time) in data set [9] turned out to be 12 mL/min/kg. Further, the figures for the fraction unbound at 1 µM in data set [10] and in data set [15] were 0.211 and 0.286, respectively. The half-life (commonly the time needed for the level to fall by half in the phase considered) in [11] is 14.4 h; in [12], 1.37 h; in [14] it was 2.17 h; in data set [16], 1.85 h; in data set [19] it was 1.64 h; in data set [28] it was 7.83 h. The blood plasma ratio at 1 h, 5 µM in data set [13] is 0.83; in data set [18] it was 0.72; in data set [27] it was 0.82. For the same compound, the pIC50 (on Bile salt export pump; in [20]; in data set [26]) was < 4.93 each time. Further, the result in the data set with Mus musculus was inactive. For the same compound, the AUC(0-inf) (as a rule, the area under the concentration-time curve extrapolated to infinity) in data set [21] stood at 8520 ng·h/mL. In addition, the Tmax (commonly the time from dosing to the highest level) in data set [24] was determined as 1 h. Further, in the data set on Hepatitis B virus [25], the pEC50 (in general, the EC50 on a negative log10 scale, so that one unit is a factor of ten) is 8.70.

The values above are taken from ChEMBL document CHEMBL6092224, “The Discovery and Preclinical Profile of ALG-000184, a Prodrug of the Potent Hepatitis B Virus Capsid Assembly Modulator ALG-001075” (J Med Chem, 2024).
